Published values collected from several papers.
Lines come from different studies, so protocols differ.
Organism: Plasmodium falciparum
Effect on: parasite growth
Setting: blood stage

Compound	test	test system	setting	endpoint	value
CCN(CC)CCOc1ccc2c(c1)C(=O)c1cc(OCCN(CC)CC)ccc1-2	SYBR Green	3D7	–	IC50	1540 nM
COc1ccnn1-c1ccccc1NCC(=O)Nc1ccc(Oc2ccc(C)cc2)cc1	–	3D7	72 h	EC50	> 10000 nM
Cc1[nH]c(/C=C2\N=C(c3ccc[nH]3)C=C2OC(C)C)cc1Cc1ccc(Cl)cc1	SYBR Green	D6	72 h	IC50	3.75 nM
C[C@H]1Cc2c([nH]c3cc(Cl)c(F)cc23)[C@@]2(N1)C(=O)Nc1ccc(Cl)cc12	–	3D7	72 h	EC50	0.7 nM
CC(C)N(c1ccc(C#N)cc1)c1ccc(NC(=O)CN(C)c2ccccc2N2CCCC2=O)c(F)c1	–	3D7	72 h	EC50	44 nM
COc1cc(/C=C/c2cc(/C=C/c3ccc(O)c(OC)c3)n(-c3cccc([N+](=O)[O-])c3)n2)ccc1O	–	3D7	–	EC50	820 nM
CO[C@H]1C[C@H](O[C@@H]2/C(C)=C/C[C@@H]3C[C@@H](C[C@]4(CC[C@H](C)[C@@H](C5CCCCC5)O4)O3)OC(=O)[C@@H]3C=C(C)/C(=N/O)[C@H]4OC/C(=C\C=C\[C@@H]2C)[C@]43O)O[C@@H](C)[C@@H]1O	–	NF54	–	IC50	698 nM
COC1=CC(c2ccc[nH]2)=N/C1=C\c1[nH]c(-c2ccc(OC)cc2)cc1-c1ccc(OC)cc1	SYBR Green	D6	72 h	IC50	31.2 nM
N#Cc1ccc(Oc2ccc(NC(=O)CNc3ccccc3N3CCCC3=O)cc2)cc1	–	3D7	72 h	EC50	1400 nM
CCC1=C(CC)/C(=C/c2cc(-c3ccc(OC(F)(F)F)cc3)c(C)[nH]2)N=C1c1ccc[nH]1	SYBR Green	D6	72 h	IC50	> 2500 nM
Cc1nnc(-c2ccc3ccn(CC(=O)Nc4ccccn4)c3c2)o1	–	3D7	72 h	EC50	4250 to 4780 nM
COc1cc(/C=C/C(=O)C(=Cc2ccccc2)C(=O)/C=C/c2ccc(O)c(OC)c2)ccc1O	–	3D7	–	EC50	3790 nM
COC1=CC(c2ccc[nH]2)=N/C1=C\c1[nH]c(C(=O)O)cc1Cc1ccc(Cl)cc1	SYBR Green	D6	72 h	IC50	> 2500 nM
O=C(CNc1ccccc1N1CCCC1=O)Nc1ccc(Oc2ccccc2)cc1	–	3D7	72 h	EC50	> 10000 nM
CCOC1=CC(c2ccc[nH]2)=N/C1=C\c1cc(Cc2ccc(OC(F)(F)F)cc2)c(C)[nH]1	SYBR Green	D6	72 h	IC50	6.89 nM
CCc1nnc(-c2ccc3ccn(CC(=O)Nc4cc(OC)c(OC)c(OC)c4)c3c2)o1	–	DD2	72 h	EC50	194 nM
COc1cc(/C=C/c2cc(/C=C/c3ccc(O)c(OC)c3)n(-c3ccc(Cl)cc3Cl)n2)ccc1O	–	3D7	–	EC50	3290 nM
CC1=C(C)/C(=C/c2[nH]c(Cc3ccc(Cl)cc3)cc2Cc2ccc(Cl)cc2)N=C1c1ccc[nH]1	SYBR Green	D6	72 h	IC50	> 2500 nM
COc1cc(/C=C/C(=O)C(=Cc2ccc([N+](=O)[O-])cc2)C(=O)/C=C/c2ccc(O)c(OC)c2)ccc1O	–	3D7	–	EC50	2770 nM
Cc1ccc(Oc2ccc(NC(=O)C(C)(C)Nc3ccccc3N3CCCC3=O)cc2)cc1	–	3D7	72 h	EC50	> 10000 nM
Cc1[nH]c(/C=C2\N=C(c3ccc[nH]3)C=C2OCc2ccccc2)cc1Cc1ccc(Cl)cc1	SYBR Green	D6	72 h	IC50	9.98 nM
COc1cc(/C=C/C(=O)C(=Cc2cccc(O)c2)C(=O)/C=C/c2ccc(O)c(OC)c2)ccc1O	–	3D7	–	EC50	1150 nM
Cc1ccc(N(c2ccc(NC(=O)CN(C)c3ccccc3N3CCCC3=O)cc2)C(C)C)cc1	–	3D7	72 h	EC50	5 nM
Cn1cc(-c2ccc3ccn(CC(=O)Nc4ccccc4Cl)c3c2)c(C(F)(F)F)n1	–	3D7	72 h	EC50	46 nM
COC1=CC(c2ccc[nH]2)=N/C1=C\c1[nH]c(-c2ccccc2)cc1-c1ccccc1	SYBR Green	D6	72 h	IC50	16.6 nM
CO[C@H]1/C=C/O[C@@]2(C)Oc3c(C)c(O)c4c(O)c(c(/C=N/N5CCN(C6CCCC6)CC5)c(O)c4c3C2=O)NC(=O)/C(C)=C\C=C\[C@H](C)[C@H](O)[C@@H](C)[C@@H](O)[C@@H](C)[C@H](OC(C)=O)[C@@H]1C	–	NF54	–	IC50	240 nM
CCN(c1ccc(C)cc1)c1ccc(NC(=O)CN(C)c2ccccc2N2CCCC2=O)cc1	–	3D7	72 h	EC50	19 nM
N=C(N)N/N=C/c1c(Cl)cccc1Cl	SYBR Green	3D7	–	IC50	39.8 nM
CC(C)N(c1ccc(NC(=O)CN(C)c2ccccc2N2CCCC2=O)cc1)c1ccc(Cl)c(F)c1	–	3D7	72 h	EC50	39 nM
COc1cc(C=C(C(=O)/C=C/c2ccc(O)c(OC)c2)C(=O)/C=C/c2ccc(O)c(OC)c2)ccc1O	–	3D7	–	EC50	1790 nM
